In the library only some 1.8% were active in any assay of this set; here they are far more common.
TDP2 absorb = blocks human TDP2 phosphodiesterase activity; recombinant TDP2, T5PNP hydrolysis, p-nitrophenol absorbance 415 nm; 0.34% of 370,000 active; inhibition, % at 12.8 µM; O95551;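 active = inhibition above the mean of all tested compounds plus 3 SD, set per campaign, cut at about 25% in these data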;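 also: 0% = DMSO with enzyme and 100% = buffer with substrate but no TDP2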
Target sequence (O95551 whole entry, looked up): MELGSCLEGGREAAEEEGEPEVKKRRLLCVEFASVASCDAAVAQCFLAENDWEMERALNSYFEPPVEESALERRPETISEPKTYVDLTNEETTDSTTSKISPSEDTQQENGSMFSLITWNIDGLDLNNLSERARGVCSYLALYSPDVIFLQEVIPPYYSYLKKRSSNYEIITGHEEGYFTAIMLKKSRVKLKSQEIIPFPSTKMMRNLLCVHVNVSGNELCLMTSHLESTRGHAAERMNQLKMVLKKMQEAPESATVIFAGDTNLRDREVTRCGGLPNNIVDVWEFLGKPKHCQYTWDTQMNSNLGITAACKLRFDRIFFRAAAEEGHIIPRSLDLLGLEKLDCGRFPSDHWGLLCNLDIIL
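Test system: Human TDP2 enzyme | Reagent: 5 mM T5PNP | Compound dosing: 12.8 µM single point, 1% DMSO | Incubation: Enzyme reaction with compound for 2 h at 37 °C | Technique: p-Nitrophenol epi absorbance | Read-out: % inhibition relative to enzyme-containing and enzyme-free wells | Benchmarks: High control without enzyme, low control DMSO plus TDP2 | Replicates: Singlicate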
Apaf1 inhib = human Apaf-1 inhibition; inhibition, % at 20 µM; AID 489030; 0.71% of 330,000 active; reconstituted apoptosome caspase-3 activity, DEVD-Rh110 fluorescence; active = inhibition of at least 40% at 20 µM;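 also: plate controls were DMSO wells for no effect and DEVD-CHO caspase inhibitor wells for full effect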
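Material: biochemical Apaf-1 apoptosome reconstitution. Medium: Hepes buffer, pH 7.5. Also added: cytochrome c activation, bis-DEVD rhodamine 110 substrate. Timing: 30 min compound preincubation, 50 min activation, room temperature. Measured by: rhodamine 110 fluorescence at Ex 480/Em 540 nm.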
GSTO1 inh = counter-screen for RBBP9 inhibitors: inhibitors of human GSTO1 | inhibition, % at 5.96 µM | 1.1% of 300,000 active | recombinant GSTO1, activity-based probe fluorescence polarization | P78417;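 active = inhibition above the campaign mean inhibition plus 3 SD, cut at about 35% in these data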;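 also: 0% = GSTO1-1 with DMSO and 100% = wells lacking GSTO1-1 enzyme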
Target sequence (P78417 whole entry, looked up): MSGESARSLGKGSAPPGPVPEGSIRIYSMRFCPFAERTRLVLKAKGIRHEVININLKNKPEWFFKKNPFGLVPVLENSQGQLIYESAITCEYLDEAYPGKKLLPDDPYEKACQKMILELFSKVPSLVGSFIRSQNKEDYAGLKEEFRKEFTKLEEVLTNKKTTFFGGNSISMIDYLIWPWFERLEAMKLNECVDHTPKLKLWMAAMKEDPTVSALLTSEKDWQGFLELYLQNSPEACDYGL
PAD4 inh = blocks human protein arginine deiminase 4; Q9UM07; recombinant PAD4, RCA probe fluorescence polarization; inhibition, % at 6.36 µM; 0.41% of 330,000 active; AID 485272;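 active = percent inhibition above a cutoff equal to the mean of all tested compounds plus 3 SD, cut at about 15% in these data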;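 also: 0% = PAD4 with RCA probe and DMSO and 100% = probe without PAD4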
Fh CTSL1 inh = blocks F. hepatica cathepsin L1 in PFM18AAP counter-screen. recombinant F. hepatica cathepsin L1, Z-Leu-Arg-MCA fluorescence. inhibition, % at 5.96 µM. 0.49% of 300,000 active. AID 1906;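 active = inhibition above the mean of all tested compounds plus 3 SD, set per screening campaign, cut at about 17% in these data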;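 also: 0% = plate median of test compound wells and 100% = 1 µM Z-Phe-Ala-diazomethylketone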
Starred values were filed as active, the others as inactive; nt = not tested or not shown.

SMILES	TDP2 absorb	Apaf1 inhib	GSTO1 inh	PAD4 inh	Fh CTSL1 inh
O=C(Cn1ncc2c1-c1ccccc1OC2)N(Cc1ccco1)C1CCCCC1	0	21	-6	-2	62*
C=CCN(CC#CC(=C)C)CC1CC1	-2	nt	nt	nt	nt
Cc1cc(C(=O)NN=Cc2cccc(O)c2)n[nH]1	8	nt	nt	nt	nt
COc1ccc(-c2cc(C(=O)NN=Cc3ccccc3[N+](=O)[O-])[nH]n2)cc1	-2	nt	nt	nt	nt
N#CCCN(C(=O)COC(=O)C12CC3CC(CC(O)(C3)C1)C2)c1ccc(F)cc1	-8	43*	nt	-11	nt
Cc1cccc(Nc2nnc(SCC(=O)Nc3cccnc3Cl)s2)c1	-11	3	-1	-5	27*
CCN(C(=O)CCc1cn(CC)c2ccccc12)c1ccc(Oc2cccnc2)cc1	-6	nt	nt	nt	nt
Cc1nn(-c2ccccc2)c2sc(C(=O)NCC3CCCO3)cc12 (stereo not given)	-1	nt	nt	nt	nt
CC(C)(C)OC(=O)N1CCC(N[C@@H](Cc2ccccc2)C(=O)NCC(c2ccccc2)c2ccccc2)(C(=O)NC2CCCCC2)CC1	-5	nt	nt	nt	nt
Cc1oc(=O)c(NC(=O)c2cccc(Cl)c2)cc1C(=O)c1ccccc1	7	4	-3	-3	55*
CCOCC(=O)Nc1nnc(Cc2ccc(OC)c(OC)c2)s1	11	5	24	1	3
C[C@H]1[C@@H](NC(=O)c2cccc(N(C)C)c2)CC[C@@]23CCCN2C(=O)CCC[C@@H]13	6	nt	nt	nt	nt
CC(=O)CC[C@H]1CC[C@]2(CCCN(C(=O)c3ccccc3)C2)O1	-3	nt	nt	nt	nt
Cn1c(CC(=O)Nc2ccccc2Cl)nnc1SCC(=O)Nc1nncs1	2	5	3	2	2
N#Cc1nc(N2CCCC2)nc(N2CCCC2)n1	-4	0	-4	13	56*
CCCn1c(CNc2ccccc2O)nc2ccccc21	1	8	35*	5	2
CCCCNC(=O)[C@H]1C[C@H]1[C@@H](O)[C@H](CO)NC(=O)[C@H](CC(C)C)NC(=O)OC(C)(C)C	nt	-2	-1	-1	44*
COc1cccc(C(=O)N[C@H](C(=O)N2CCC[C@H]2C(=O)NCc2ccccc2)C2CCCCC2)c1	-7	nt	nt	nt	nt
CC(C)C[C@H](NC(=O)OC(C)(C)C)C(=O)N[C@@H](CO)[C@H](O)[C@@H]1C[C@@H]1C(=O)NC1CC1	-3	-5	9	-1	20*
CCCCCC(=O)NC1CCCCN(Cc2cccc(Cl)c2)C1=O (stereo not given)	-5	nt	nt	nt	nt
Cc1cc(=O)oc2cc(OCCCC[n+]3ccccc3)ccc12	-7	-4	-10	-3	4
Cc1ccc(-n2[nH]c(C)c(C=NCc3ccncc3)c2=O)cc1	15	-15	-3	-4	2
O=C(N/N=C/c1ccccc1F)NC12CC3CC(CC(C3)C1)C2	-22	33	-3	0	6
O=C1NC2=C(CCc3ccccc32)C(c2ccc(Br)cc2)N1 (stereo not given)	9	69*	18	2	0
COc1ccc(C)cc1NC(=O)C(OC(=O)CNC(=O)c1cccc(F)c1)c1ccccc1 (stereo not given)	11	8	0	1	29*
SMILES	TDP2 absorb	Apaf1 inhib	GSTO1 inh	PAD4 inh	Fh CTSL1 inh
CCCCOc1ccc(C)cc1CN(CCO)CCO	-8	-9	-6	-2	-4
C[C@@H]1CCCCCCCCC(=O)OCCN[C@H](C)CCCCCCCCC(=O)OCCN[C@H](C)CCCCCCCCC(=O)OCCN1	nt	68*	nt	1	nt
Cc1cc(C(=O)C(C)Cl)c(C)n1Cc1ccco1 (stereo not given)	8	2	81*	-7	2
O=C1CC(NCCC2=CCCCC2)C(=O)N1c1cccc(Cl)c1Cl (stereo not given)	nt	-7	10	4	18*
CCCCCCN(C(=O)CCCCCN1C(=O)NC(c2ccc(-c3ccccc3)cc2)C(C(=O)OCc2ccccc2)=C1C)C(C(=O)NCCCC)c1cccc(C(=O)OC)c1 (stereo not given)	-10	79*	nt	nt	nt
CSCCC(NC(=O)c1ccccc1Br)C(=O)NCC(c1ccco1)N1CCCCC1 (stereo not given)	4	5	4	-4	21*
O=C1CN(C(=O)C2CCCCC2)C=CN1CCc1ccccc1Br	1	nt	nt	nt	nt
Cc1nnc(NN)n(N)c1=O	-9	-13	37*	2	-3
Cc1nn(-c2ccccc2)c(Cl)c1CN(C(=O)CCl)c1cccc2ccccc12	-4	16	89*	8	9
CC(C)C[C@H](NC(=O)OC(C)(C)C)C(=O)N[C@@H](CO)[C@H](O)[C@@H]1C[C@@H]1C(=O)NC1CCCCC1	-8	1	-2	0	33*
Cc1ccccc1Nc1c([N+](=O)[O-])cncc1[N+](=O)[O-]	-22	4	4	1	3
CCOC(=O)[C@]12CCCCC/C=C\1N(CCc1ccc(Cl)cc1)C(=O)[C@H]2CC(=O)NCc1cccs1	1	nt	nt	nt	nt
O=C(OCc1ccc(F)cc1)c1ccc2c(c1)-c1ccccc1C2=O	1	6	-3	1	-3
CCOC(=O)c1ccc(N/C=C/C(=O)C(C)(C)C)cc1	-5	-8	4	0	3
CCN1/C(=C/C=C/C=C/c2sc3ccccc3[n+]2CC)Sc2ccccc21	nt	80*	-124	-107	0
CN1CCN(S(=O)(=O)c2ccc(NC(=O)c3ccccc3Cl)cc2)CC1	0	-8	-6	2	-1
Cc1nc2ccc(NC(=O)c3c(Cl)cccc3Cl)cc2c(=O)[nH]1	2	nt	nt	nt	nt
O=C(COc1ccccc1)N1CCN(S(=O)(=O)c2cccs2)CC1	0	-2	3	1	19*
COc1ccc(C(c2nnnn2C2CCCCC2)N2CCN(C)CC2)c(OC)c1 (stereo not given)	8	-4	15	-5	18*
